Experiments:
Type in all cases: cell-based, Saccharomyces cerevisiae
[1] = tested on: wild-type cells (RH144-3D); experiment: 35S-a-factor internalization assay; conditions: after a 34 °C preincubation; data not shown
[2] = tested on: wild-type cells (RH144-3D); experiment: LY-CH accumulation in the vacuole; conditions: LY 4 mg/ml, fluorescence microscopy, minimum of 46 cells counted
Procedure, shortened: (§1)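 Cells grown overnight at 24°C, then harvested and split. One half stayed at 24°C. The other was shifted slowly to 35°C by resetting the water bath, and lucifer yellow CH (4 mg/ml) was added once 35°C was reached. Cells were washed extensively in ice-cold 50 mM sodium succinate pH 5 with 10 mM sodium azide, then viewed by Nomarski and fluorescence optics with 20–25 s exposures. Cells with clear vacuolar staining were scored positive. Cells without staining but with a vacuole visible by Nomarski were scored negative.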

[3] = tested on: end3 cells (RH266-1D); experiment: LY-CH accumulation in the vacuole; conditions: LY 4 mg/ml, fluorescence microscopy, minimum of 46 cells counted
Procedure, shortened: as §1

[4] = tested on: end4 cells (RH268-1C); experiment: LY-CH accumulation in the vacuole; conditions: LY 4 mg/ml, fluorescence microscopy, minimum of 46 cells counted
Procedure, shortened: as §1

[5] = tested on: end3 cells (RH266-1D); experiment: a-factor sensitivity halo assay; conditions: 24 °C
Procedure, shortened: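 Halo assay. Early log-phase cells were counted, washed with YPUAD and embedded in YPUAD containing 0.8% agar at 47°C. Disks containing α-factor were placed on the agar surface, and the radius of the growth-inhibition zone was read. The radius is logarithmically proportional to strain sensitivity.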

With `C[C@@H]1C[C@@H]([C@H](O)CC2CC(=O)NC(=O)C2)C(=O)[C@@H](C)C1` [cycloheximide] the “effect of cycloheximide on a-factor internalization kinetics” value [1] was “identical to cells which receive no cycloheximide”.

Lucifer yellow-CH [LY] was tested, and the “% of cells showing vacuolar labeling” value ([2]; 24 °C, 2 h) was 92%, the “% of cells showing vacuolar labeling” value ([2]; 35 °C, 1 h) was 97% and the “% of cells showing vacuolar labeling” value ([3]; 24 °C, 2 h) was 4%. The “% of cells showing vacuolar labeling” value ([3]; 35 °C, 1 h) was 4%, the “% of cells showing vacuolar labeling” value ([4]; 24 °C, 2 h) was 10% and the “% of cells showing vacuolar labeling” value ([4]; 35 °C, 1 h) was 0%.

For alpha-factor, the “a-factor needed to form the same size halo, relative to end4 or wild-type cells” value [5] was “approximately two times less”.
